Results gathered from unrelated publications.
Cell line: A549
Observed: cell growth or viability

With `CN1CCC(NC2CCc3[nH]c4c(C(N)=O)ccc(-c5ccccc5Cl)c4c3C2)CC1` (centres unmarked) the IC50 was 0.0301 µM (96 h).
`COc1ccc(NC(=S)N/N=C/c2ccc(N3CCC(O)CC3)cc2)cc1` has an IC50 of 5.2 µM (MTT; 24 h).
`O=C(Nc1ccc(F)cc1)Nc1nc2cc(-c3ccc4ncn(CCC5CCCCC5)c(=O)c4c3)ccc2s1` gave an IC50 of 9.1 µM (MTT; 72 h).
`OC1CCN(c2ccc(/C=N/NC(=S)NC3CCCCC3)cc2)CC1` gave an IC50 of 3.83 µM (MTT; 24 h).
`O=C(Nc1cccc(C(F)(F)F)c1)Nc1nc2cc(-c3ccc4ncn(CCN5CCOCC5)c(=O)c4c3)ccc2s1` has an IC50 of 1.48 µM (MTT; 72 h).
The IC50 of `CCCCC(=O)Nc1cc(C)c(-c2ccc3ncn(CCC)c(=O)c3c2)cn1` is reported as greater than 10 µM (CCK-8; 72 h).
With `[NH2][Pt]([NH2])([Cl])[Cl]` the IC50 was 27.2 µM (MTT; 48 h).
For `COc1cccc2c1C(=O)c1c(O)c3c(c(O)c1C2=O)C[C@@](O)(C(=O)CO)C[C@@H]3O[C@H]1C[C@H](N)[C@H](O)[C@H](C)O1`, the IC50 was 0.52 µM (MTT; 72 h).
The IC50 of `CCCCn1cnc2ccc(-c3ccc(NC(=O)NCC)nc3)cc2c1=O` is reported as greater than 10 µM (CCK-8; 72 h).
With `Cc1sc2c(c1C)C(c1ccc(Cl)cc1)=N[C@@H](CC(=O)NCCCCNC(=O)COc1cccc3c1C(=O)N(C1CCC(=O)NC1=O)C3=O)c1nnc(C)n1-2` (some centres unmarked) the IC50 was greater than 10 µM (CCK-8; 72 h).
The IC50 of `CCCCn1cnc2ccc(-c3ccc(NC(=O)Nc4ccc(Cl)cc4)nc3)cc2c1=O` is reported as greater than 10 µM (CCK-8; 72 h).
For `O=C(Cn1cc(COc2ncnc3[nH]cnc23)nn1)NCc1ccc(Cl)cc1`, the IC50 was 15.3 µM (MTT).
The IC50 of `O=C(O)c1ccc(NCc2cccc(O)c2O)cc1` is reported as 90.7 µM (resazurin; 72 h).
`C(=N\Nc1cc(N/N=C/c2ccc3ccccc3n2)ncn1)/c1ccc2ccccc2n1` gave an IC50 of 16.7 µM (MTT; 48 h).
`Cc1cc(NS(=O)(=O)c2ccc(NC(=O)/C(C#N)=C/c3cccnc3)cc2)no1` has an IC50 of greater than 200 µM (MTT; 48 h).
`O=C(NO)Nc1nc2c(Cl)cc(Cl)cc2c(=O)n1-c1ccccc1` gave an IC50 of 45.1 µM (MTT; 48 h).
`Cc1ccc(C(C)C)c(OC2=C(Cl)C(=O)c3ccccc3C2=O)c1` has an IC50 of 40 µg/mL (MTT; 24 h).
For `CN(C)C(=O)Nc1nc2ccc(Br)cc2c(=O)n1-c1ccccc1`, the IC50 was 31.1 µM (MTT; 48 h).
`CCCC(=O)Nc1ccc(-c2ccc3ncn(Cc4ccc(C)cc4)c(=O)c3c2)cn1` has an IC50 of greater than 10 µM (CCK-8; 72 h).
`COC(=O)c1cc(C(C)=NNc2nc(-c3ccc4c(c3)OCCCO4)cs2)ccc1O` has an IC50 of 180 µM (MTT; 96 h).
For `Cc1cc(NS(=O)(=O)c2ccc(NC(=O)/C(C#N)=C/c3ccncc3)cc2)no1`, the IC50 was 196 µM (MTT; 48 h).
For `C/C(=N\NC(=O)/N=C(\C)c1c(O)c2ccccc2oc1=O)c1c(O)c2ccccc2oc1=O`, the IC50 was 20.8 µM (MTT; 48 h).
`O=C(C=Cc1ccc(OCCOc2ccc(C=CC(=O)c3cccs3)cc2)cc1)c1cccs1` gave an IC50 of 273 µM (MTT; 48 h).
The IC50 of `CCCCC(=O)Nc1ccc(-c2ccc3ncn(CCC)c(=O)c3c2)cn1` is reported as 0.11 µM (CCK-8; 72 h).
The IC50 of `O=C(Nc1cccc(F)c1)Nc1nc2cc(-c3ccc4ncn(CCN5CCOCC5)c(=O)c4c3)ccc2s1` is reported as greater than 20 µM (MTT; 72 h).
`Cc1cccc(C)c1NC(=S)N/N=C/c1ccc(N2CCC(O)CC2)cc1` gave an IC50 of 1.56 µM (MTT; 24 h).
The IC50 of `COc1ccc(CNc2ccc(C(=O)O)cc2)cc1` is reported as greater than 100 µM (resazurin; 72 h).
`COc1cccc2c1C(=O)c1c(O)c3c(c(O)c1C2=O)C[C@@](O)(C(=O)CO)C[C@@H]3O[C@H]1C[C@H](N)[C@H](O)[C@H](C)O1` gave an IC50 of 0.307 µM (MTT).
For `C/C(=N/NC(=O)c1cn(-c2ccccc2)nc1-c1ccc(Br)cc1)c1c(O)cc(C)oc1=O`, the IC50 was 140 µM (MTT; 48 h).
The IC50 of `COc1cc(C=NNC(=O)c2cc(-c3ccccc3)n(-c3ccc(S(N)(=O)=O)cc3)n2)cc(OC)c1OC` is reported as 18.8 µM (fluorescence; 48 h).
`CCC(=O)Nc1nc2cc(-c3ccc4ncn(Cc5ccccc5)c(=O)c4c3)ccc2s1` has an IC50 of greater than 20 µM (MTT; 72 h).
With `O=C(Nc1ccc(-c2ccc3ncn(Cc4ccccc4)c(=O)c3c2)cn1)c1ccco1` the IC50 was greater than 10 µM (CCK-8; 72 h).
For `O=C(Nc1nc2cc(-c3ccc4ncn(Cc5ccccc5)c(=O)c4c3)ccc2s1)c1ccccc1`, the IC50 was greater than 20 µM (MTT; 72 h).
`NNc1nc2c(Cl)cc(Cl)cc2c(=O)n1-c1ccccc1` gave an IC50 of greater than 200 µM (MTT; 48 h).
`COc1cccc(NC(=O)Nc2nc3cc(-c4ccc5ncn(CCC6CCCCC6)c(=O)c5c4)ccc3s2)c1` gave an IC50 of 1.27 µM (MTT; 72 h).
`CC(C)[C@@H]1NC(=O)[C@@H](Cc2c[nH]cn2)NC(=O)[C@H]([C@@H](C)O)NC(=O)[C@@H](CCCN)NC(=O)[C@H](Cc2ccccc2)NC(=O)[C@@H](Cc2ccccc2)NC1=O` gave an IC50 of 55.8 µM (ATP luminescence).
The IC50 of `CCCn1cnc2ccc(-c3ccc(N4CCCCCC4=O)nc3)cc2c1=O` is reported as greater than 10 µM (CCK-8; 72 h).
`CC(=O)O[C@H]1C(=O)[C@@]2(C)[C@H]([C@H](OC(=O)c3ccccc3)[C@]3(O)C[C@H](OC(=O)[C@H](O)[C@@H](NC(=O)c4ccccc4)c4ccccc4)C(C)=C1C3(C)C)[C@]1(OC(C)=O)CO[C@@H]1C[C@@H]2O` gave an IC50 of 0.64 µM (MTT; 72 h).
The IC50 of `NS(=O)(=O)c1ccc(-n2nc(-c3nnc(S)o3)cc2-c2ccccc2)cc1` is reported as 26.9 µM (fluorescence; 48 h).
With `CNC(=S)N/N=C/c1cccc2cc3ccccc3nc12` the IC50 was 26.9 µM (MTT; 48 h).
`Fc1ccccc1Nc1nc(-c2ccncc2)nc2c1CNCC2` has an IC50 of greater than 100 µM (MTT).
For `COc1cccc(CNc2ccc(C(=O)O)cc2)c1OC`, the IC50 was greater than 100 µM (resazurin; 72 h).
The IC50 of `CCCCC(=O)Nc1ccc(-c2ccc3ncn(CCC(C)C)c(=O)c3c2)cn1` is reported as 0.45 µM (CCK-8; 72 h).
For `C/C(=N\C(=N)/N=C(\C)c1c(O)c2ccccc2oc1=O)c1c(O)c2ccccc2oc1=O`, the IC50 was 66 µM (MTT; 48 h).
